Source: paper PMC3932958 (Journal of medicinal chemistry, 2013)

Key:
[1] = test system: GCPII; details: read-out: IC50 (GCPII); cited from earlier work
[2] = test system: rat chronic constriction injury model of neuropathic pain; details: cited from earlier work
[3] = healthy subjects; cited from earlier work
[4] = Chemical stability in simulated gastric fluid; assay type: physicochemical; details: simulated gastric fluid pH 1.2, 37 °C, up to 48 h
Procedure, shortened: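 Test compound added to simulated gastric fluid (pH 1.2) and incubated at 37 °C. Samples taken at 30 min, 1, 4 and 48 h. Remaining thiolactone and hydrolysed parent quantified by HPLC: C18 column, water/acetonitrile gradient with 0.1% formic acid, UV detection at 220 nm.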

[5] = Preliminary in vivo pharmacokinetics in rats; details: rat, oral 10 mg/kg, time points 0.25, 0.5, 1, 3 h
[6] = Metabolic stability in rat liver microsomes; assay type: in vitro ADME; details: over 1.5 h (data not shown)
Procedure, shortened: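 Test compound at 10 μM incubated with rat liver microsomes (0.5 mg/mL) in 100 mM potassium phosphate, pH 7.4, in triplicate. Aliquots at 0, 30, 60 and 90 min were quenched with 2 volumes of ice-cold acetonitrile containing losartan as internal standard. Appearance of the parent thiol and loss of compound were followed by LC/MS/MS (C18, negative-ion ESI, MRM of [M − H]−).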

Structure (SMILES): O=C(O)CCC(CCCS)C(=O)O (stereo not drawn) [Compound 1, 2-(3-mercaptopropyl)pentanedioic acid]
- IC50 [1]: 90 nM
- Efficacy in preclinical animal models by oral administration ([2]; variety of preclinical animal models, oral): showed efficacy

Structure (SMILES): O=C(O)c1cccc(-c2cccc(CCS)c2C(=O)O)c1 [Compound 2, 3-(2-mercaptoethyl)-biphenyl-2,3’-dicarboxylic acid]
- IC50 [1]: 2 nM
- Potency in a preclinical model of neuropathic pain following oral administration ([2]; oral administration): significantly improved potency over 1

Structure (SMILES): CC(=O)S[C@@H](Cc1ccccc1)C(=O)N[C@H]1Cc2ccccc2[C@H]2CCC[C@@H](C(=O)O)N2C1=O [Compound 3]
- Plasma exposure to parent 4 after oral administration of prodrug [3]: substantial plasma exposure to 4

Structure (SMILES): O=C(O)CCC1CCCSC1=O (stereo not drawn) [Compound 5, 3-(2-Oxotetrahydro-2H-thiopyran-3-yl)propanoic acid]
- Release of parent compound / stability in simulated gastric fluid [4]: completely stable
- Time of highest plasma level of compound 1 [5]: highest at the earliest time point

Structure (SMILES): O=C(O)c1cccc(-c2cccc3c2C(=O)SCC3)c1 [Compound 6, 3-(1-Oxoisothiochroman-8-yl)benzoic acid]
- Release of parent compound / stability in simulated gastric fluid [4]: completely stable
- Stability in rat liver microsomes [6]: completely stable
